≈ marks a conversion by molar mass, not a printed value.
Assays:
Format in all cases: functional
[1] = system: Escherichia coli; experiment: In vitro antibacterial activity was measured on gram negative bacteria Escherichia coli J3272 tet-C(efflux resistance) cell lines
[2] = system: Escherichia coli; experiment: In vitro antibacterial activity was measured on gram negative bacteria Escherichia coli J3272 tet-D(efflux resistance) cell lines
[3] = system: Escherichia coli; experiment: In vitro antibacterial activity was measured on gram negative bacteria Escherichia coli PRP-1 tet-a(efflux resistance) cell lines
[4] = system: Escherichia coli; experiment: In vitro antibacterial activity was measured on gram negative bacteria Escherichia coli UBMS 88-1 tet-B(efflux resistance) cell lines
[5] = system: Escherichia coli; experiment: In vitro antibacterial activity was measured on gram negative bacteria Escherichia coli UBMS 90-4 tet-M (ribosomal protection) cell lines
How it was run: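 Agar dilution MIC on Mueller-Hinton II agar. Inoculum (1–5) × 10^5 CFU/mL, drug range 32–0.004 μg/mL. Plates incubated 18 h at 35 °C in a forced-air incubator. MIC is the lowest concentration that inhibits growth. The strain panel covered tetracycline-sensitive and -resistant strains. Tetracycline, minocycline and doxycycline were run as standards in each assay.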

[6] = system: Escherichia coli; experiment: In vitro antibacterial activity was measured on gram negative bacteria Escherichia coli UBMS 90-5 sensitive cell lines
How it was run: (§1)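 MIC by agar dilution on Mueller-Hinton II agar; inoculum (1–5) × 10^5 CFU/mL; antibiotic range 32–0.004 μg/mL; plates incubated 18 h at 35 °C in forced-air incubator. MIC taken as lowest concentration inhibiting growth. Tetracycline, minocycline and doxycycline run as standards in each assay.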

[7] = system: Staphylococcus aureus; experiment: In vitro antibacterial activity was measured on gram positive bacteria Staphylococcus aureus UBMS 90-1 tet-M (ribosomal protection) cell lines; how it was run: as §1
[8] = system: Staphylococcus aureus; experiment: In vitro antibacterial activity was measured on gram positive bacteria Staphylococcus aureus UBMS 90-3 sensitive cell lines; how it was run: as §1
[9] = system: Staphylococcus aureus; experiment: In vitro antibacterial activity was measured on gram positive bacteria Staphylococcus aureus smith cell lines; how it was run: as §1
[10] = system: Staphylococcus aureus; experiment: In vitro antibacterial activity was measured on gram positive bacteria Staphylococcus aureus UBMS 88-7 tet-k(efflux resistance) cell lines

SMILES	MIC [1] [µg/mL]	MIC [2] [µg/mL]	MIC [3] [µg/mL]	MIC [4] [µg/mL]	MIC [5] [µg/mL]	MIC [6] [µg/mL]	MIC [7] [µg/mL]	MIC [8] [µg/mL]	MIC [9] [µg/mL]	MIC [10] [µg/mL]
C[C@H]1c2ccc(NC(=O)[C@@H]3CCCN3)c(O)c2C(=O)C2=C(O)[C@]3(O)C(O)=C(C(N)=O)C(=O)[C@@H](N(C)C)C3[C@@H](O)C21 (stereo not given in full)	8 (≈ 14.4 µM)	1 (≈ 1.8 µM)	16 (≈ 28.7 µM)	4 (≈ 7.19 µM)	2 (≈ 3.59 µM)	2 (≈ 3.59 µM)	4 (≈ 7.19 µM)	1 (≈ 1.8 µM)	2 (≈ 3.59 µM)	
C[C@H]1c2ccc(NC(=O)CNC(C)(C)C)c(O)c2C(=O)C2=C(O)[C@]3(O)C(O)=C(C(N)=O)C(=O)[C@@H](N(C)C)C3[C@@H](O)C21 (stereo not given in full)	1 (≈ 1.75 µM)		1 (≈ 1.75 µM)	1 (≈ 1.75 µM)	0.5 (≈ 0.873 µM)	0.5 (≈ 0.873 µM)	1 (≈ 1.75 µM)	0.25 (≈ 0.437 µM)	0.5 (≈ 0.873 µM)	2 (≈ 3.49 µM)
CN(C)CC(=O)Nc1cc(N(C)C)c2c(c1O)C(=O)C1=C(O)[C@]3(O)C(O)=C(C(N)=O)C(=O)[C@@H](N(C)C)[C@@H]3CC1C2 (stereo not given in full)	2 (≈ 3.59 µM)		2 (≈ 3.59 µM)	0.5 (≈ 0.897 µM)	0.25 (≈ 0.448 µM)	0.25 (≈ 0.448 µM)	0.5 (≈ 0.897 µM)	0.25 (≈ 0.448 µM)	0.25 (≈ 0.448 µM)	2 (≈ 3.59 µM)
CN(C)CC(=O)Nc1ccc2c(c1O)C(=O)C1=C(O)[C@]3(O)C(O)=C(C(N)=O)C(=O)[C@@H](N(C)C)[C@@H]3CC1C2 (stereo not given in full)	2 (≈ 3.89 µM)		2 (≈ 3.89 µM)	1 (≈ 1.94 µM)	0.25 (≈ 0.486 µM)	0.25 (≈ 0.486 µM)	0.25 (≈ 0.486 µM)	0.12 (≈ 0.233 µM)	0.12 (≈ 0.233 µM)	1 (≈ 1.94 µM)
C[C@H]1c2ccc(NC(=O)[C@@H](N)Cc3ccc(O)cc3)c(O)c2C(=O)C2=C(O)[C@]3(O)C(O)=C(C(N)=O)C(=O)[C@@H](N(C)C)C3[C@@H](O)C21 (stereo not given in full)	16 (≈ 25.7 µM)		32 (≈ 51.4 µM)	16 (≈ 25.7 µM)	8 (≈ 12.8 µM)	8 (≈ 12.8 µM)	4 (≈ 6.42 µM)	0.5 (≈ 0.803 µM)	1 (≈ 1.61 µM)	32 (≈ 51.4 µM)
C[C@H]1c2ccc(NC(=O)[C@@H](N)CC3CCCCC3)c(O)c2C(=O)C2=C(O)[C@]3(O)C(O)=C(C(N)=O)C(=O)[C@@H](N(C)C)C3[C@@H](O)C21 (stereo not given in full)	8 (≈ 13.1 µM)	2 (≈ 3.26 µM)	8 (≈ 13.1 µM)	8 (≈ 13.1 µM)	4 (≈ 6.53 µM)	4 (≈ 6.53 µM)	8 (≈ 13.1 µM)	0.5 (≈ 0.816 µM)	1 (≈ 1.63 µM)	2 (≈ 3.26 µM)
CC(C)[C@H](N)C(=O)Nc1ccc2c(c1O)C(=O)C1=C(O)[C@]3(O)C(O)=C(C(N)=O)C(=O)[C@@H](N(C)C)C3[C@@H](O)C1[C@H]2C (stereo not given in full)	8 (≈ 14.3 µM)	1 (≈ 1.79 µM)	32 (≈ 57.3 µM)	4 (≈ 7.16 µM)	2 (≈ 3.58 µM)	2 (≈ 3.58 µM)	2 (≈ 3.58 µM)	0.5 (≈ 0.895 µM)	1 (≈ 1.79 µM)	8 (≈ 14.3 µM)
CN[C@@H](CC(C)C)C(=O)Nc1ccc2c(c1O)C(=O)C1=C(O)[C@]3(O)C(O)=C(C(N)=O)C(=O)[C@@H](N(C)C)C3[C@@H](O)C1[C@H]2C (stereo not given in full)	8 (≈ 13.6 µM)	2 (≈ 3.41 µM)	16 (≈ 27.3 µM)	8 (≈ 13.6 µM)	4 (≈ 6.82 µM)	4 (≈ 6.82 µM)	2 (≈ 3.41 µM)	1 (≈ 1.7 µM)	2 (≈ 3.41 µM)	
C[C@H](N)C(=O)Nc1ccc2c(c1O)C(=O)C1=C(O)[C@]3(O)C(O)=C(C(N)=O)C(=O)[C@@H](N(C)C)C3[C@@H](O)C1[C@H]2C (stereo not given in full)	> 32		> 32	16 (≈ 30.2 µM)	8 (≈ 15.1 µM)	8 (≈ 15.1 µM)	8 (≈ 15.1 µM)	2 (≈ 3.77 µM)	2 (≈ 3.77 µM)	> 32
CC(C)C[C@H](N)C(=O)Nc1ccc2c(c1O)C(=O)C1=C(O)[C@]3(O)C(O)=C(C(N)=O)C(=O)[C@@H](N(C)C)C3[C@@H](O)C1[C@H]2C (stereo not given in full)	4 (≈ 6.99 µM)		16 (≈ 27.9 µM)	2 (≈ 3.49 µM)	1 (≈ 1.75 µM)	1 (≈ 1.75 µM)	1 (≈ 1.75 µM)	0.5 (≈ 0.873 µM)	0.5 (≈ 0.873 µM)	2 (≈ 3.49 µM)
C[C@H]1c2ccc(NC(=O)CN(C)C)c(O)c2C(=O)C2=C(O)[C@]3(O)C(O)=C(C(N)=O)C(=O)[C@@H](N(C)C)C3[C@@H](O)C21 (stereo not given in full)	8 (≈ 14.7 µM)		2 (≈ 3.67 µM)	1 (≈ 1.84 µM)	0.25 (≈ 0.459 µM)	0.5 (≈ 0.918 µM)	0.5 (≈ 0.918 µM)	0.12 (≈ 0.22 µM)	0.25 (≈ 0.459 µM)	4 (≈ 7.35 µM)
C[C@H]1c2ccc(NC(=O)[C@H](N)Cc3ccccc3)c(O)c2C(=O)C2=C(O)[C@]3(O)C(O)=C(C(N)=O)C(=O)[C@@H](N(C)C)C3[C@@H](O)C21 (stereo not given in full)		1 (≈ 1.65 µM)	16 (≈ 26.4 µM)		2 (≈ 3.3 µM)	4 (≈ 6.59 µM)	8 (≈ 13.2 µM)	1 (≈ 1.65 µM)	0.5 (≈ 0.824 µM)	16 (≈ 26.4 µM)
CC(C)C[C@H](N)C(=O)Nc1ccc2c(c1O)C(=O)C1=C(O)[C@]3(O)C(O)=C(C(N)=O)C(=O)[C@@H](N(C)C)C3CC1C2 (stereo not given in full)	4 (≈ 7.37 µM)	1 (≈ 1.84 µM)	4 (≈ 7.37 µM)	4 (≈ 7.37 µM)	2 (≈ 3.69 µM)	2 (≈ 3.69 µM)	1 (≈ 1.84 µM)	1 (≈ 1.84 µM)	2 (≈ 3.69 µM)	
C[C@H]1c2ccc(NC(=O)[C@@H](N)Cc3ccccc3)c(O)c2C(=O)C2=C(O)[C@]3(O)C(O)=C(C(N)=O)C(=O)[C@@H](N(C)C)C3[C@@H](O)C21 (stereo not given in full)		1 (≈ 1.65 µM)	8 (≈ 13.2 µM)		2 (≈ 3.3 µM)	4 (≈ 6.59 µM)	1 (≈ 1.65 µM)	0.5 (≈ 0.824 µM)	0.25 (≈ 0.412 µM)	4 (≈ 6.59 µM)
CC[C@H](C)[C@H](N)C(=O)Nc1ccc2c(c1O)C(=O)C1=C(O)[C@]3(O)C(O)=C(C(N)=O)C(=O)[C@@H](N(C)C)C3[C@@H](O)C1[C@H]2C (stereo not given in full)	4 (≈ 6.99 µM)	0.5 (≈ 0.873 µM)	16 (≈ 27.9 µM)	2 (≈ 3.49 µM)	1 (≈ 1.75 µM)	1 (≈ 1.75 µM)	1 (≈ 1.75 µM)	0.25 (≈ 0.437 µM)	1 (≈ 1.75 µM)	2 (≈ 3.49 µM)
CCN(CC)CC(=O)Nc1ccc2c(c1O)C(=O)C1=C(O)[C@]3(O)C(O)=C(C(N)=O)C(=O)[C@@H](N(C)C)C3[C@@H](O)C1[C@H]2C (stereo not given in full)	2 (≈ 3.49 µM)		4 (≈ 6.99 µM)	1 (≈ 1.75 µM)	0.5 (≈ 0.873 µM)	0.5 (≈ 0.873 µM)	2 (≈ 3.49 µM)	0.12 (≈ 0.21 µM)	0.25 (≈ 0.437 µM)	1 (≈ 1.75 µM)

Reference: ChEMBL document CHEMBL1127343, “"Glycylcyclines". 3. 9-Aminodoxycyclinecarboxamides” (1994)
